SKKanGAS inh = inhibitors of SKKanGAS S. pyogenes growth in kanamycin (SK-promoter or general growth effect). BacTiter-Glo, 6 h. inhibition, % at 7.5 µM. 300,000 compounds, 1.3% hits. AID 1662;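 active means mean replicate score, as percent of positive control median, at least 50; inconclusive means mean below 50 but one replicate at or above 50; inactive means mean and every replicate below 50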;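 further: strain carries kanamycin resistance gene driven by streptokinase promoter and grows in 40 µg/ml kanamycin; loss of luminescence reflects streptokinase promoter inhibition or plain growth inhibition; 0% = median of DMSO wells and 100% = positive control at its reference dose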
Rad51 HR inh = Rad51 (human) homologous recombination inhibition; Q06609; 200,000 compounds, 0.085% hits; hRad51 DNA strand exchange, fluorescence dequenching; inhibition, % at 10 µM; AID 1385;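 active means inhibition above 40% at the single screening dose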;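 further: 0% = DMSO control wells and 100% = blanks with heterologous ssDNA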
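material = hRad51 filaments on single-stranded DNA | reagent = Donor/quencher-labelled 47-bp dsDNA substrate | compound = 10 µM final, single point | schedule = strand-exchange reaction 15 min at room temperature | measured by = fluorescein emission 520 nm, excitation 485 nm | read-out basis = % inhibition versus plate control and blank means | benchmarks = plate controls and plate blanks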
Insulin prom up = MIN6 insulin promoter up-regulation; MIN6 insulin promoter-GFP reporter, high-content imaging; hits give high values; 190,000 compounds, 0.3% hits; z-score at 5 µM; AID 1625;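 active means z-score above 3 at 5 µM with at least 500 cells counted in the well; inconclusive means wells under 500 cells, flagged as cytotoxic or low count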
WT yeast gro inh = growth inhibition of WT yeast, mitochondrial fusion screen | mitochondrial fusion phenotypic screen, WT strain | inhibition, % at 10 µM | 190,000 compounds, 2.1% hits; in the data active means inhibition above about 58%; tested in S. cerevisiae
KCC2 mod = modulates chloride dependent transport by human KCC2 | KCC2 cells, thallium flux FluoZin-2 fluorescence | B-score of Tl+ flux slope (higher = more flux/activation; lower = inhibition) at 10 µM | 190,000 compounds, 2.2% hits;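 active means thallium flux slope and its plate-corrected score both differing from the plate sample mean at a set confidence after two filtering rounds, in either direction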;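 further: slope of fluorescence scaled to starting intensity during 10 to 20 s after thallium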
Target sequence (Q9H2X9 whole entry, looked up): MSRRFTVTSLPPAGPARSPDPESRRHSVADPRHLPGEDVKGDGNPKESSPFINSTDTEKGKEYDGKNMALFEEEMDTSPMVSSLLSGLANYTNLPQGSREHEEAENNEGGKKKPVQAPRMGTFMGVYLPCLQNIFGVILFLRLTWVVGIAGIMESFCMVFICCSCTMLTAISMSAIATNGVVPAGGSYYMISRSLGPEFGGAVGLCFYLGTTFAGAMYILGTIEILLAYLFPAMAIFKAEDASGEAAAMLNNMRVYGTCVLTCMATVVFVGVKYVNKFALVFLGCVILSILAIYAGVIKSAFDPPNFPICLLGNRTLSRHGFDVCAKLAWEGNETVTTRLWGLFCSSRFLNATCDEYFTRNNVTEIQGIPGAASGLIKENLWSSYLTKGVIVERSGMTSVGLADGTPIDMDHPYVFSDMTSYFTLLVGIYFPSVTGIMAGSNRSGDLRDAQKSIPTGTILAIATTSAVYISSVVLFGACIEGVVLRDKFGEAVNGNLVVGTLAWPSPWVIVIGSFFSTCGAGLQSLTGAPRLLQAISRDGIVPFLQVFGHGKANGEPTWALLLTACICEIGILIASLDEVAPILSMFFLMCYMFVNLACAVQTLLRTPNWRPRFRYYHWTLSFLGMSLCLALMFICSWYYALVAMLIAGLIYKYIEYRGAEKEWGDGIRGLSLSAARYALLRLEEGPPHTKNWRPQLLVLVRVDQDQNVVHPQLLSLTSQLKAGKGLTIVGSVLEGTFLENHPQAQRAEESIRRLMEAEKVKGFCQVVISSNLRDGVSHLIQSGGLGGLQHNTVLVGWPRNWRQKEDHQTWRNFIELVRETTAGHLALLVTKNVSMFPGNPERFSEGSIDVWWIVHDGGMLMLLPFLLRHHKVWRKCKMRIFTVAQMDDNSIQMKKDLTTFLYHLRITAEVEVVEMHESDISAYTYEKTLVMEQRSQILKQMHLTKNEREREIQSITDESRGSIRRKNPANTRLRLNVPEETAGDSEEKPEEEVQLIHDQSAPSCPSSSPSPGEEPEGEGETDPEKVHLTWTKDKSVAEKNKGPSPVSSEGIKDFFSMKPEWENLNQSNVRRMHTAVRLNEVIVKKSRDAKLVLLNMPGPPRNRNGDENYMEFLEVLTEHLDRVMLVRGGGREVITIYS
Autophagy HCS = alters autophagy in cells; 190,000 compounds, 0.98% hits; calls only at 10 µM (by protocol); MEF GFP-LC3 puncta imaging; test concentration mostly 10 µM;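 active means percentage of spot-positive cells more than 3 SD above its plate mean, without a fluorescence outlier flag or 80% toxicity; inconclusive means no clear call, values can overlap the other calls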;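 further: spot-positive cell cutoff set from DMSO-treated cells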
KCC2 sec1 = confirmation of human KCC2 transport modulators; shares compounds with KCC2 mod; HEK293-KCC2, thallium flux, FluoZin2 fluorescence; hits give high values; 3,700 compounds, 15% hits; normalised thallium flux (F/F0 slope) at 10 µM;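 active means thallium flux slope above the same plate's solvent-only control mean plus 3 SD; inconclusive means the two replicate wells disagree; inactive means no significant difference from solvent-only control wells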
KCC2 bumet counter = bumetanide-insensitive thallium flux in KCC2 cells with ouabain, counter-screen; HEK293-KCC2 + bumetanide/ouabain, thallium flux FluoZin2; hits give high values; shares compounds with KCC2 mod; AID 1714; 3,700 compounds, 49% hits; normalized thallium flux at 10 µM;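 active means thallium entry rate above the same plate's blocked-transporter control wells by more than 3 SD; inconclusive means the two repeat wells disagree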;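 further: raw slope of fluorescence over initial fluorescence between 10 and 20 s after thallium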
KCC2 sec2 = KCC2 (human) modulation, second secondary assay. shares compounds with KCC2 mod. HEK293-KCC2, thallium flux FluoZin2 fluorescence; actives lie on both sides; F/F0 rise rate, 10–20 s post-thallium. normalized thallium flux at 10 µM. 3,700 compounds, 23% hits. AID 1715;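 active means thallium flux slope more than 3 SD above or below the plate's solvent-only control mean, mostly below; inconclusive means the two repeat wells disagreed; inactive means no significant shift from solvent-only controls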;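 further: raw slope with 0.1% DMSO as baseline and bumetanide as block control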
HEK293 Tl flux = parental HEK flux effect, counter-screen; HEK293 parental cells, thallium flux FluoZin2, ouabain; baseline-ratio fluorescence slope, 10–20 s after thallium; thallium flux rate (normalised fluorescence) at 10 µM; 3,700 compounds, 46% hits; AID 1716; shares compounds with KCC2 mod;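 active means thallium flux rate significantly above the same plate's solvent-only control wells, beyond their mean plus 3 SD; inconclusive means the two replicate wells gave conflicting results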
KCC2 retest ouab = confirmation of human KCC2 modulators with ouabain. shares compounds with KCC2 mod. HEK293-KCC2, thallium flux FluoZin2 fluorescence; bidirectional: low = inhibitor, high = activator. raw Tl+ flux slope (below DMSO = inhibition, above = activation) at 10 µM. 3,700 compounds, 48% hits. AID 1717;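 active means thallium flux slope beyond 3 SD from same-plate DMSO control mean in most replicates, usually higher, sometimes lower; inconclusive means repeat tests gave conflicting results; inactive means no significant difference from controls in most replicates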;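 further: slope of initial-normalized fluorescence between seconds 10 and 20 after thallium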
HEK counter2 = acts in parental HEK cells, second KCC2 counter-screen; shares compounds with KCC2 mod; HEK293 parental, thallium flux FluoZin-2 fluorescence slope; thallium flux slope at 10 µM; 3,700 compounds, 33% hits;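 active means thallium flux slope above the same plate's solvent-control mean plus 3 SD in both duplicate wells; inconclusive means duplicate wells that disagreed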;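 further: run without ouabain in cells lacking the KCC2 cotransporter; slope of fluorescence scaled to its starting value between 10 and 20 s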
* hit, by the source's call. In the library only some 4.2% were active in any assay of this set; here they are far more common.

For CC/C(=N/Nc1ccccc1Cl)c1cnnc(-c2ccccc2)n1 the results were SKKanGAS inh 1, Rad51 HR inh 5, Insulin prom up -0.46, WT yeast gro inh 25, KCC2 mod -0.052 and Autophagy HCS inactive.
Screening Cc1ccc(NC(=S)NNc2ncc(C(F)(F)F)cc2Cl)cc1 returned SKKanGAS inh 5, Rad51 HR inh -5, Insulin prom up -0.53, WT yeast gro inh 25, KCC2 mod 17*, Autophagy HCS inactive, KCC2 sec1 inconclusive, KCC2 bumet counter 0.078*, KCC2 sec2 0.031, HEK293 Tl flux 0.013*, KCC2 retest ouab 0.042* and HEK counter2 0.012*.
`Cc1ccc(S(=O)(=O)NCc2csc(-c3cccs3)n2)cc1` gave SKKanGAS inh -6, Rad51 HR inh 15, Insulin prom up -0.43, KCC2 mod -2.1*, KCC2 sec1 0.0054, KCC2 bumet counter 0.0035, KCC2 sec2 0.022*, HEK293 Tl flux 0.0063, KCC2 retest ouab 0.012* and HEK counter2 inconclusive.
Screening CC(C)c1ccc(/C=N/NC(=O)c2ccccc2Cl)cc1 returned SKKanGAS inh 9, Rad51 HR inh 7, Insulin prom up 0.13, WT yeast gro inh -4, KCC2 mod -4.4*, Autophagy HCS inactive, KCC2 sec1 0.0054, KCC2 bumet counter 0.005, KCC2 sec2 0.024*, HEK293 Tl flux 0.0072, KCC2 retest ouab inconclusive and HEK counter2 0.01.
For CCN(CC)c1ccc2cc(-c3nnc(-c4ccccc4)o3)c(=O)oc2c1 the results were SKKanGAS inh 21, Rad51 HR inh inactive, WT yeast gro inh -15, KCC2 mod inactive and Autophagy HCS inconclusive.
`O=C(Oc1ccc2ccccc2c1Cl)N1CCCC1` gave SKKanGAS inh -3, Rad51 HR inh 2, Insulin prom up -0.26, WT yeast gro inh 10, Autophagy HCS inactive, KCC2 sec1 0.0062, KCC2 bumet counter 0.0053, KCC2 sec2 0.029, HEK293 Tl flux 0.0063, KCC2 retest ouab 0.015* and HEK counter2 0.0094.
Screening O=C(CSc1nnc(CNc2ccccc2)o1)N1CCCc2ccccc21 returned SKKanGAS inh -4, WT yeast gro inh 2, KCC2 mod -4.9*, Autophagy HCS inactive, KCC2 sec1 0.016, KCC2 bumet counter 0.0046, KCC2 sec2 0.024*, HEK293 Tl flux 0.0073, KCC2 retest ouab 0.014 and HEK counter2 0.0096.
C=C(C)CSc1nc2c(c(=O)[nH]c(=O)n2C)n1Cc1ccccc1 was read as SKKanGAS inh -3, Rad51 HR inh -1, Insulin prom up -0.18, WT yeast gro inh 23 and KCC2 mod 0.5.
Screening O=C(CSc1ncnc2sc3c(c12)CCCC3)c1ccco1 returned SKKanGAS inh -3, Rad51 HR inh 5, Insulin prom up -0.83, WT yeast gro inh 12, KCC2 mod 19*, Autophagy HCS inactive, KCC2 sec1 inconclusive, KCC2 bumet counter 0.095*, KCC2 sec2 0.038, HEK293 Tl flux inconclusive, KCC2 retest ouab 0.055* and HEK counter2 inconclusive.
`COc1cc(/C=C(\C#N)c2nc3ccccc3[nH]2)ccc1OC(=O)c1ccco1` gave SKKanGAS inh 5, Rad51 HR inh -12, WT yeast gro inh 28, KCC2 mod -1.5 and Autophagy HCS inactive.
C=CCN1C(=O)c2ccc(C(=O)Nc3ccccn3)cc2C1=O was read as SKKanGAS inh 14.
`Cc1cccc(Nc2nc(N3CCOCC3)nc(N3CCOCC3)n2)c1` gave SKKanGAS inh 7.
`Cc1ccc(OC(C)C(=O)Nc2ccccc2C(=O)NCc2cccnc2)cc1C` (centres undefined) gave SKKanGAS inh -3.
Cc1cccc(-c2n[nH]c(=S)n2/N=C/C=C/c2ccco2)c1 was read as SKKanGAS inh -1, Rad51 HR inh -5, Insulin prom up -0.84, KCC2 mod 20*, KCC2 sec1 0.0057, KCC2 bumet counter 0.022*, KCC2 sec2 0.029, HEK293 Tl flux 0.018*, KCC2 retest ouab 0.028* and HEK counter2 0.016*.
For Cn1cc(S(=O)(=O)N2CCc3ccccc3C2)c(=O)n(C)c1=O the results were SKKanGAS inh -1, Rad51 HR inh 2, Insulin prom up -0.91, WT yeast gro inh -19, KCC2 mod -3.4*, Autophagy HCS inactive, KCC2 sec1 0.01, KCC2 bumet counter inconclusive, KCC2 sec2 0.033, HEK293 Tl flux 0.0078, KCC2 retest ouab 0.022 and HEK counter2 0.01.
For COc1cc(OC)c(OC)cc1/C=C/c1cc(C(F)(F)F)[nH]c(=O)n1 the results were SKKanGAS inh 5, Rad51 HR inh -14, Insulin prom up 0.45, WT yeast gro inh -14, KCC2 mod -4.7*, Autophagy HCS inactive, KCC2 sec1 inconclusive, KCC2 bumet counter -0.0019*, KCC2 sec2 inconclusive, HEK293 Tl flux 0.003*, KCC2 retest ouab 0.012* and HEK counter2 0.005*.
Screening CC12CCC(C(=O)Nc3nc4ccc(Br)cc4s3)(OC1=O)C2(C)C (centres undefined) returned SKKanGAS inh 6, Insulin prom up 0.38, WT yeast gro inh 66*, KCC2 mod 9.7*, Autophagy HCS inactive, KCC2 sec1 0.0052, KCC2 bumet counter 0.04*, KCC2 sec2 inconclusive, HEK293 Tl flux 0.017*, KCC2 retest ouab 0.035* and HEK counter2 0.022*.
`CC(=O)Cn1c(N2CCC(Cc3ccccc3)CC2)nc2c1c(=O)[nH]c(=O)n2C` gave SKKanGAS inh 6, Rad51 HR inh -13, Insulin prom up -0.32, WT yeast gro inh 3, KCC2 mod -0.44 and Autophagy HCS inactive.
`O=C(Nc1ccc(F)cc1F)c1cccn1-c1ncc(C(F)(F)F)cc1Cl` gave SKKanGAS inh 0, Rad51 HR inh -2, WT yeast gro inh 3 and Autophagy HCS inactive.
Screening CCCC[C@@H]1C[C@H]1[C@@H](NC(=O)c1ccccc1)c1ccccc1C(F)(F)F returned SKKanGAS inh 7, Rad51 HR inh -3, Insulin prom up -0.97, WT yeast gro inh 33, KCC2 mod 0.084 and Autophagy HCS inactive.
